# Test results published in PubChem BioAssay AID493093 (Broad Institute, 2011).
# Active and inactive are the calls of the source.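 Rule for the calls: active = compounds lowering viability with an AC50 at or under ten times their top valid dose; inconclusive = flat curve with 30 to 70% viability loss, or poor fit; inactive = flat near zero, weak potency, or rising signal.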
# Tested on: not listed separately
# Experiment: viability loss in BJeHLT fibroblasts, dose response, counter-screen for Ras selective lethality project, cell-based, dry powder, set 2 (AID 493093)
# Details: BJeHLT fibroblasts viability, Alamar Blue fluorescence, 48 h; at 48 µM (top of the series)
# In short: (§1)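 Material: BJeHLT fibroblasts, BJ cells transformed with hTERT, SV40 LT and ST; Amount: 1000 cells/well; Times: 48 h exposure, 37 °C, 5% CO2, ~16 h Alamar Blue; Detection: Alamar Blue conversion fluorescence, excitation 544 nm, emission 590 nm.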
row,Structure (SMILES),"activity change, negative = loss of viability"
1,Cc1onc(C(=O)N2CCN(C(c3ccccc3)c3ccccc3)CC2)c1N,-0.577% (inactive)
2,CC(=O)Nc1c(C(=O)N2CCN(C(c3ccccc3)c3ccccc3)CC2)noc1C,8.25% (inactive)
3,Cc1onc(C(=O)N2CCN(C(c3ccncc3)c3ccncc3)CC2)c1[N+](=O)[O-],-2.93% (inactive)
4,O=[N+]([O-])c1ccc(CN2CCN(C(c3ccccc3)c3ccccc3)CC2)o1,-7.38% (inactive)
5,O=C(c1noc2ccccc12)N1CCN(C(c2ccccc2)c2ccccc2)CC1,15.4% (inactive)
6,Cc1oc(C)c(C(=O)N2CCN(C(c3ccccc3)c3ccccc3)CC2)c1C,19.3% (inactive)
7,Cc1onc(C(=O)N2CCN(C(c3ccccc3)c3ccccc3)CC2)c1Br,15.1% (inactive)
8,Cc1onc(C(=O)N2CCN(C(c3ccccc3)c3ccccc3)CC2)c1C,18.4% (inactive)
9,Cc1onc(C(=O)N2CCN(C(c3ccccc3)c3ccccc3)CC2)c1NS(C)(=O)=O,7.7% (inactive)
10,CC(C)c1onc(C(=O)N2CCN(C(c3ccccc3)c3ccccc3)CC2)c1[N+](=O)[O-],10% (inactive)
11,Cc1onc(C(=O)NCCNC(c2ccccc2)c2ccccc2)c1[N+](=O)[O-],-11.4% (inactive)
12,Cc1ccc(C(=O)N2CCN(C(c3ccccc3)c3ccccc3)CC2)c([N+](=O)[O-])c1,13% (inactive)

# Same assay, conditions: BJeHLT fibroblasts viability, Alamar Blue fluorescence, 48 h; at 68 µM (top of the series)
row,Structure (SMILES),"activity change, negative = loss of viability"
1,Cc1cc(C(=O)N2CCN(Cc3ccccc3)CC2)no1,1.07% (inactive)
2,CCOC(=O)N1CCN(C(=O)c2noc(C)c2[N+](=O)[O-])CC1,6.37% (inactive)
3,Cc1onc(C(=O)N2CCN(Cc3ccccc3)CC2)c1[N+](=O)[O-],4.74% (inactive)
4,Cc1onc(C(=O)NCc2ccc(F)cc2)c1[N+](=O)[O-],10.9% (inactive)
5,Cc1onc(C(=O)N2CCOCC2)c1[N+](=O)[O-],1.06% (inactive)
6,COc1ccccc1N1CCN(C(=O)c2noc(C)c2[N+](=O)[O-])CC1,7.12% (inactive)

# Tested on: BJeHLT fibroblasts viability, Alamar Blue fluorescence, 48 h
# Experiment: as above
# Details: not given
# In short: as §1
row,Structure (SMILES),AC50
1,Cc1onc(C(=O)N2CCN(C(c3ccccn3)c3ccccn3)CC2)c1[N+](=O)[O-],> 47.6 µM (inactive)
2,O=C(c1ccc([N+](=O)[O-])o1)N1CCCN(C(c2ccccc2)c2ccccc2)CC1,46.2 µM
3,Cc1onc(C(=O)N2CCN(C(c3ccc(Cl)cc3)c3ccc(Cl)cc3)CC2)c1[N+](=O)[O-],0.272 µM
4,Cc1onc(C(=O)N2CCN(C(c3ccc(F)cc3)c3ccc(F)cc3)CC2)c1[N+](=O)[O-],0.757 µM
5,COc1ccc(C(c2ccc(OC)cc2)N2CCN(C(=O)c3ccc([N+](=O)[O-])o3)CC2)cc1,6.85 µM
6,COc1ccc(C(c2ccc(OC)cc2)N2CCN(C(=O)c3noc(C)c3[N+](=O)[O-])CC2)cc1,5.32 µM
7,Cc1onc(C(=O)N2CCN(C(c3ccccc3)c3ccc(Cl)cc3)CC2)c1[N+](=O)[O-] (stereo not given),0.51 µM
8,O=C(c1ccc([N+](=O)[O-])o1)N1CCN(C(c2ccc(F)cc2)c2ccc(F)cc2)CC1,12.1 µM
9,Cc1onc(C(=O)N2CCN(C(c3ccccc3)c3ccccc3)CC2)c1[N+](=O)[O-],4.97 µM
10,O=C(c1ccc([N+](=O)[O-])o1)N1CCN(C(c2ccccc2)c2ccccc2)CC1,18.9 µM
11,Cc1onc(C(=O)N2CCCN(C(c3ccccc3)c3ccccc3)CC2)c1[N+](=O)[O-],2.79 µM
12,O=C(NCCNC(c1ccccc1)c1ccccc1)c1ccc([N+](=O)[O-])o1,3.35 µM
